Source: article PMC8358123 (International Journal for Parasitology: Drugs and Drug …, 2021)

Columns and labels:
PMM cytotoxicity = type: cell-based, mouse; settings: Swiss, mouse
[1] = tested on: T. cruzi Tulahuen CL2 β-galactosidase strain; test: In vitro activity against T. cruzi intracellular amastigotes in MRC-5SV2 cells; type: cell-based; settings: Trypanosoma cruzi, MRC-5 SV2, 168 h, read-out: T. cruzi EC50
Summary of the method: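 Nifurtimox-sensitive Tulahuen CL2 β-galactosidase parasites infected MRC-5SV2 fibroblasts in MEM with 200 mM L-glutamine, 16.5 mM NaHCO3 and 5% inactivated FCS, at 37 °C and 5% CO2. Wells held 4×10^3 cells and 4×10^4 parasites. Test compound was given as ten 4-fold dilutions (top 64 μM, <1% DMSO) for 7 days. CPRG was then added for 4 h at 37 °C and absorbance read at 540 nm. IC50 from % reduction versus untreated-infected controls; mean ± SEM, 2–4 experiments. Benznidazole reference.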

[2] = tested on: T. b. brucei (Squib 427 strain); test: In vitro activity against T. b. brucei; type: cell-based; settings: Trypanosoma brucei, read-out: T. b. bruc. EC50
MRC-5SV2 cytotoxicity = type: cell-based, human; settings: human, MRC-5SV2 cells
Summary of the method: (§1)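 MRC-5SV2 cells (3×10^4 cells/mL) in MEM with Earl's salts, L-glutamine, NaHCO3 and 5% inactivated FCS, at 37 °C and 5% CO2. Exposure to test compound (ten 4-fold dilutions, top 64 μM, <1% DMSO) lasted 3 days. Resazurin was then added for 4 h at 37 °C, with fluorescence read at ex 550/em 590 nm. CC50 from % reduction relative to untreated (100%) and medium-only (0%) controls.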

[3] = tested on: T. b. rhodesiense (STIB-900 strain); test: In vitro activity against T. b. rhodesiense; type: cell-based; settings: Trypanosoma brucei, read-out: T. b. rhod. EC50
Summary of the method: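 STIB-900 parasites, axenic in HMI-9 with 10% FBS at 37 °C and 5% CO2, seeded at 4×10^3 parasites/well. Test compound was given as ten 4-fold dilutions (top 64 μM, <1% DMSO). Growth period […], then resazurin added and fluorescence measured after 24 h. IC50 from a sigmoid variable-slope fit versus untreated controls; mean ± SEM, 2–4 experiments. Suramin as reference.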

[4] = tested on: L. infantum MHOM/MA (BE)/67; type: cell-based, Leishmania infantum
Summary of the method: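 Intracellular amastigotes of hamster spleen origin infected Swiss mouse peritoneal macrophages (elicited 2 days with 2% potato starch), in RPMI-1640 with 5% inactivated FCS, at 37 °C and 5% CO2, 4.5×10^5 parasites/well. Test compound (ten 4-fold dilutions, top 64 μM, <1% DMSO) was added 2 h post-infection. After 5 days, amastigotes/macrophage were counted after 10% Giemsa. IC50 was derived from % reduction versus controls; mean ± SEM, 2–4 experiments. Miltefosine reference.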

MRC-5SV2 cells = test: MRC-5SV2 cytotoxicity; type: cell-based, human; settings: read-out: MRC-5 CC50, 3 days incubation
Summary of the method: as §1

[5] = Microsomal stability assay, human; type: in vitro ADME; settings: pooled human liver microsomes (microsomal (S9) fractions), % remaining parent compound; for remaining at 0 h: 0 min; for remaining at 0.25 h: 15 min; for remaining at 0.5 h: 30 min; for remaining at 1 h: 60 min
[6] = Microsomal stability assay, hamster; type: in vitro ADME; settings: hamster microsomal (S9) fractions, % remaining parent compound; for remaining at 0 h: 0 min; for remaining at 0.25 h: 15 min; for remaining at 0.5 h: 30 min; for remaining at 1 h: 60 min
[7] = PMM CC50, primary peritoneal mouse macrophages
[8] = MRC-5 CC50, MRC-5SV2 cells, 3 days incubation

Compound	CC50 at 5 days (PMM cytotoxicity; [7]) [µM]	EC50 [1] [µM]	EC50 [2] [µM]	CC50 at 3 days (MRC-5SV2 cytotoxicity; [8]) [µM]	EC50 [3] [µM]	also measured
CCCCCCc1cn([C@@H]2O[C@H](CO)[C@@H](O)[C@H]2O)c2ncnc(C)c12 [compound 28]	> 64	42.1	> 64	> 64	> 64	
Cc1ncnc2c1c(CC(C)C)cn2[C@@H]1O[C@H](CO)[C@@H](O)[C@H]1O [compound 30]	> 64	> 64	> 64	> 64	> 64	
Cc1ncnc2c1c(C1=CCN(C)CC1)cn2[C@@H]1O[C@H](CO)[C@@H](O)[C@H]1O [compound 23]		> 64	> 64		> 64	CC50 at 5 days (PMM cytotoxicity): > 64 µM; EC50 ([4]; Leishmania infantum, Macrophage, in Mus musculus, 120 h, read-out: L. inf. EC50): > 64 µM; CC50 at 3 days (MRC-5SV2 cytotoxicity): > 64 µM
CCc1cn([C@@H]2O[C@H](CO)[C@@H](O)[C@H]2O)c2ncnc(N)c12 [compound 39, 7-ethyl-7-deazaadenosine]	> 64	0.99 ± 0.25	0.65 ± 0.02	50.4	0.5 ± 0.03	CC50 (MRC-5SV2 cells): > 64 µM
Cc1ncnc2c1c(CCC(C)C)cn2[C@@H]1O[C@H](CO)[C@@H](O)[C@H]1O [compound 32]	> 64	> 64	> 64	> 64	4	
CCCC#Cc1cn([C@@H]2O[C@H](CO)[C@@H](O)[C@H]2O)c2ncnc(C)c12 [compound 25]	> 64	20.4 ± 0.39	0.89 ± 0.21	> 64	0.37 ± 0.08	
Cc1ncnc2c1c(C1CCCC1)cn2[C@@H]1O[C@H](CO)[C@@H](O)[C@H]1O [compound 17]	> 64	48.9	> 64	> 64	53.6	
Cc1cn([C@@H]2O[C@H](CO)[C@@H](O)[C@H]2O)c2ncnc(C)c12 [compound 9]	> 64	1.54 ± 0.52	0.82 ± 0.32	> 64	0.45 ± 0.08	
Cc1ncnc2c1c(F)cn2[C@@H]1O[C@H](CO)[C@@H](O)[C@H]1O [compound 6]	32	< 0.25	0.41	0.3	< 0.25	
Cc1ncnc2c1c(C#CC1CC1)cn2[C@@H]1O[C@H](CO)[C@@H](O)[C@H]1O [compound 33]	> 64	4.59 ± 0.89	1.36 ± 0.41	27.5 ± 19	0.34 ± 0.11	
CCc1cn([C@@H]2O[C@H](CO)[C@@H](O)[C@H]2O)c2ncncc12 [compound 38]	> 64	5.38	1.54	> 64	1.73	
Cc1ncnc2c1c(CCc1ccccc1)cn2[C@@H]1O[C@H](CO)[C@@H](O)[C@H]1O [compound 36]	> 64	40.3	> 64	> 64	38.7	
Cc1ncnc2c1c(CCC1CC1)cn2[C@@H]1O[C@H](CO)[C@@H](O)[C@H]1O [compound 34]	> 64	> 64	> 64	> 64	> 64	
Cc1ncnc2c1c(Br)cn2[C@@H]1O[C@H](CO)[C@@H](O)[C@H]1O [compound 8]	32	5.28	> 64	39.6	3.84	
Cc1ncnc2c1c(C1CCOCC1)cn2[C@@H]1O[C@H](CO)[C@@H](O)[C@H]1O [compound 21]	> 64	3.98 ± 0.94	15.1 ± 1.02	> 64	12 ± 1.75	
Cc1ncnc2c1c(C1CCCCC1)cn2[C@@H]1O[C@H](CO)[C@@H](O)[C@H]1O [compound 19]	> 64	> 64	> 64	> 64	> 64	
CCc1cn([C@@H]2O[C@H](CO)[C@@H](O)[C@H]2O)c2ncnc(C)c12 [compound 13]	> 64	2.54 ± 0.47	0.75 ± 0.18	> 64	0.43 ± 0.06	fold improved activity against L. infantum compared to the 7-methyl analogue 9 ([4]; versus compound 9): 8 fold; remaining at 0 h ([5]; CYP – NADPH (Phase-I)): 100%; remaining at 0.25 h ([5]; CYP – NADPH (Phase-I)): 89%; remaining at 0.5 h ([5]; CYP – NADPH (Phase-I)): 92%; remaining at 1 h ([5]; CYP – NADPH (Phase-I)): 96%; remaining at 0 h ([5]; UGT Enz. (Phase-II)): 100%; remaining at 0.25 h ([5]; UGT Enz. (Phase-II)): 105%; remaining at 0.5 h ([5]; UGT Enz. (Phase-II)): 102%; remaining at 1 h ([5]; UGT Enz. (Phase-II)): 96%; remaining at 0 h ([6]; CYP – NADPH (Phase-I)): 100%; remaining at 0.25 h ([6]; CYP – NADPH (Phase-I)): 93%; remaining at 0.5 h ([6]; CYP – NADPH (Phase-I)): 102%; remaining at 1 h ([6]; CYP – NADPH (Phase-I)): 91%; remaining at 0 h ([6]; UGT Enz. (Phase-II)): 100%; remaining at 0.25 h ([6]; UGT Enz. (Phase-II)): 101%; remaining at 0.5 h ([6]; UGT Enz. (Phase-II)): 103%; remaining at 1 h ([6]; UGT Enz. (Phase-II)): 108%
Cc1ncnc2c1c(-c1ccccc1)cn2[C@@H]1O[C@H](CO)[C@@H](O)[C@H]1O [compound 24]	> 64	40.3	> 64	> 64	> 64	
CCc1cn([C@@H]2O[C@H](CO)[C@@H](O)[C@H]2O)c2nc[nH]c(=O)c12 [compound 40]	> 64	> 64	48.5	> 64	40.3	
CC(C)=Cc1cn([C@@H]2O[C@H](CO)[C@@H](O)[C@H]2O)c2ncnc(C)c12 [compound 29]	> 64	> 64	> 64	> 64	> 64	
